The subject of data set [1] is Rattus norvegicus. Description: Percentage of animals failing to escape shock was measured, affording a rough index for nonspecific sedation at 5 mg/kg(ip).
The nature of data set [2]: Stability half-life at pH-2; stable. Format: physicochemical. The essentials: (§1)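 Half-life measured in solution at pH 2, about 3 × 10⁻³ M compound in citric acid–phosphate buffer at 22 °C.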
The target of data set [3] is T1, 5-hydroxytryptamine receptor 1A (Rattus norvegicus, UniProt P19327).
T1 sequence (P19327 whole entry): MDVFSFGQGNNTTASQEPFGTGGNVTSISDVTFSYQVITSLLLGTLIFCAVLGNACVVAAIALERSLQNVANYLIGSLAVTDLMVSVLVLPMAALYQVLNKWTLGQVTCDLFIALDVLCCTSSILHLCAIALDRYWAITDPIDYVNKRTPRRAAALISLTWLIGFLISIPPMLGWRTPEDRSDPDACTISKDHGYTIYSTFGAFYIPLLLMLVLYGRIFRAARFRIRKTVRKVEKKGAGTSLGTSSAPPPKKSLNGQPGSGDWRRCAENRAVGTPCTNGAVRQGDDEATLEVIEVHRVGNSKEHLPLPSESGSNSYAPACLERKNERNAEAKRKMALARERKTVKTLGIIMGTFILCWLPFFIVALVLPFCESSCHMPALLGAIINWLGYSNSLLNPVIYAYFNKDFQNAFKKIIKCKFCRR
The data set can be described thus: Binding affinity was determined against 5-hydroxytryptamine 1A receptor using […].

Data set [4] deals with Rattus norvegicus. Description: Conditioned avoidance response activity was determined by the ability to block the conditioned avoidance of a foot shock at 15 mg/kg(ip). Format: functional. Put shortly: (§2)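 Male Fischer 344 rats (300–500 g) trained on a discrete-trial single-lever task, pressing the lever to avoid an impending shock; block of responding read at time of peak effect. Escape loss = percent of animals failing to escape the shock; >20% escape loss with CAR inhibition taken as potential for sedation.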

For data set [5], the system named is Rattus norvegicus. The data set can be described thus: Conditioned avoidance response activity was determined by the ability to block the conditioned avoidance of a foot shock at 5 mg/kg(ip). The format is functional. Put shortly:
as §2

A short description of data set [6]: Stability half-life at pH-2. The format is physicochemical. Put shortly: as §1
Data set [7] has as its system Rattus norvegicus. The data set can be described thus: Conditioned avoidance response activity was determined by the ability to block the conditioned avoidance of a foot shock (ip). Format: functional. Put shortly:
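Male Fischer 344 rats (300–500 g) were trained on a single-lever discrete-trial task in which a lever press avoids an impending shock. Block of avoidance was scored at the time of peak effect. […] The percentage of rats failing to escape the shock (escape loss) was also recorded.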

Data set [8] relates to Rattus norvegicus. The data set can be described thus: Percentage of animals failing to escape the shock was measured and affords a rough index for nonspecific sedation at 5 mg/kg(ip)(>20% esc loss = potential for sedation). Format: functional. Put shortly: as §2

In turn, `COc1ccccc1N1CCN(Cc2ccc(CN3CCCCCCC3=O)o2)CC1.O=C(O)CCC(=O)O` gave an Esc loss in the data set with Rattus norvegicus [1] of 19%. Further, the T1/2 entry in data set [2] is on record as “Stable”. For the same compound, in data set [3], the Ki (usually a dissociation constant, usually derived from enzyme kinetics or from competition with a known ligand) stood at 32 nM. In the data set on Rattus norvegicus [4], at 15 mg/kg the inhibition in vivo was 99%.
`CNC(=O)c1ccc(CN2CCN(c3ccccc3OC)CC2)n1C.O=C(O)CCC(=O)O` returned an Esc loss in the data set with Rattus norvegicus [1] of 0%. In addition, in data set [2], the T1/2 entry is recorded as “Stable”. For the same compound, in the data set with Rattus norvegicus [5], the inhibition in vivo (commonly the percentage by which the read-out fell short of the control) at 5 mg/kg worked out at 22%. The same compound had a Ki in data set [3] of 248 nM.
`CC(C)Oc1ccccc1N1CCN(CCc2ccc(C(=O)C(=O)N3CCCCCC3)n2C)CC1.O=C(O)CCC(=O)O`: in the data set on Rattus norvegicus [1], the Esc loss is 0%. Besides, in data set [2], the T1/2 entry is listed as “Stable”. Further, in the data set on Rattus norvegicus [5], the inhibition in vivo at 5 mg/kg is 1%. Further, the Ki in data set [3] stood at 12 nM.
The corresponding values for `CC(C)Oc1ccccc1N1CCN(CCc2ccc(C(=O)C(=O)N3CCCCC3)n2C)CC1.O=C(O)CCC(=O)O` are 1%, “Stable”, 16% and 2.3 nM.
`CC(C)Oc1ccccc1N1CCN(Cc2ccc(CN3CCCCCC3=O)o2)CC1.O=C(O)CCC(=O)O` showed an Esc loss in the data set with Rattus norvegicus [1] of 1%. Further, the half-life – broadly, the time needed for the level to fall by half in the phase considered – in data set [6] worked out at 10.5 h. This compound came in with a Ki in data set [3] of 51 nM. Also, in the data set on Rattus norvegicus [4], the inhibition in vivo at 15 mg/kg amounted to 83%.
As to `COc1ccccc1N1CCN(CCc2ccc(CN3CCCCC3=O)n2C)CC1.O=C(O)CCC(=O)O`, in the data set with Rattus norvegicus [1], the Esc loss is 4%. Besides, the T1/2 result in data set [2] is “Stable”. The inhibition in vivo at 5 mg/kg in the data set on Rattus norvegicus [5] is 23%. Further, in data set [3], the affinity corresponds to a Ki of 1.4 nM.
Compound `CC(C)Oc1ccccc1N1CCN(Cc2ccc(CN3CCCCCCC3=O)o2)CC1.O=C(O)CCC(=O)O` came in with an Esc loss in the data set on Rattus norvegicus [1] of 1%. Moreover, the T1/2 result in data set [2] is “Stable”. The inhibitory constant (Ki) in data set [3] turned out to be 29 nM. In the data set with Rattus norvegicus [4], this compound yielded an inhibition in vivo at 15 mg/kg of 76%.
As to `CC(C)Oc1ccccc1N1CCN(CCc2ccc(CN3CCCCC3=O)n2C)CC1.O=C(O)CCC(=O)O`, the Esc loss in the data set on Rattus norvegicus [1] is 19%. Moreover, in data set [2], the T1/2 result was “Stable”. The same compound yielded an inhibition in vivo at 5 mg/kg in the data set with Rattus norvegicus [5] of 82%. In data set [3], this compound returned a Ki of 1.5 nM.
For `COc1ccccc1N1CCN(Cc2ccc(CN3CCCCC3=O)o2)CC1.O=C(O)CCC(=O)O`, the Esc loss in the data set on Rattus norvegicus [1] was 0%. The same compound displayed a Ki in data set [3] of 38 nM. This compound also registered an inhibition in vivo at 15 mg/kg in the data set on Rattus norvegicus [4] of 10%.
Consider `CC(C)Oc1ccccc1N1CCN(Cc2ccc(CN3CCCCC3=O)o2)CC1.O=C(O)CCC(=O)O`, for which, in the data set with Rattus norvegicus [1], the Esc loss is 0%. Besides, the T1/2 result in data set [2] was “Stable”. Also, at 5 mg/kg the inhibition in vivo in the data set on Rattus norvegicus [5] was 46%. The compound also showed an inhibition constant (Ki) in data set [3] of 21 nM.
Take `COc1ccccc1N1CCN(Cc2ccc(CN3C(=O)c4ccccc4C3=O)o2)CC1`: the Esc loss in the data set on Rattus norvegicus [1] is 0%. The compound further showed a Ki in data set [3] of 1.9 nM. In the data set with Rattus norvegicus [4], this compound gave an inhibition in vivo at 15 mg/kg of 3%.
For the compound `O=C1CC2(CCCC2)CC(=O)N1CCCCN1CCN(c2ncccn2)CC1` [BUSPIRONE], the median effective dose (ED50) (in general, the dose that gives a 50% effect, or the effect in half of the subjects) in the data set on Rattus norvegicus [7] came to 4.5 mg/kg.
As for `CC(C)Oc1ccccc1N1CCN(Cc2ccc(CN3CCCCC3=O)n2C)CC1` [RWJ-25730], the half-life in data set [6] came out at 1.37 h. Moreover, testing at 5 mg/kg with Rattus norvegicus [5] gave an inhibition in vivo of 87%. In the data set on Rattus norvegicus [4], this compound showed an inhibition in vivo at 15 mg/kg of 98%. For the same compound, the Esc loss in the data set on Rattus norvegicus [8] came out at 8%.

For the origin of these results see ChEMBL document CHEMBL1128321, “Piperazinylalkyl heterocycles as potential antipsychotic agents” (J Med Chem, 1995).
